Measurements from ChEMBL document CHEMBL4359890, “Design, synthesis of oleanolic acid-saccharide conjugates using click chemistry methodology and study of their anti-influenza activity” (Eur J Med Chem, 2019).
Calls of active or inactive are those of the source. The rule behind the calls is not given here.

Assays:
MDCK = experiment: Cytotoxicity against dog MDCK cells assessed as reduction in cell viability at 100 uM measured after 40 hrs by Celltiter-Glo assay; format: cell-based, Canis lupus familiaris
Summary of the method: (§1)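 Uninfected MDCK cells were grown overnight in 96-well plates with 1% FBS. They were then exposed to increasing compound concentrations, or to a single 100 μM screen, for 40 h, and viability was read by CellTiter-Glo. CC50 is the concentration causing 50% death of uninfected cells.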

[1] = Cytotoxicity against dog MDCK cells assessed as reduction in cell viability measured after 40 hrs by Celltiter-Glo assay; format: cell-based, Canis lupus familiaris; summary of the method: as §1
Influenza A virus [2] = experiment: Antiviral activity against Influenza A virus A/WSN/33 assessed as inhibition of virus-induced cytopathic effect after 40 hrs by Celltiter-Glo assay; format: functional, organism-based; settings: A/WSN/33, 40 h
Summary of the method: (§2)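 MDCK cells were seeded in 96-well plates, left overnight, then infected with influenza virus at MOI 0.1 and treated with the compound. After 40 h, viability was read by CellTiter-Glo luminescence. 1% DMSO (final) served as the negative control and oseltamivir phosphate as the positive control. IC50 is the concentration that inhibits virus-induced CPE by 50%, taken from dose-response curves in replicate independent experiments.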

Influenza A virus [3] = experiment: Antiviral activity against Influenza A virus A/WSN/33 infected in MDCK cells assessed as reduction in virus-induced cytopathic effect at 100 uM after 40 hrs by Celltiter-Glo assay relative to control; format: functional; settings: A/WSN/33, MDCK
Summary of the method: (§3)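 This was a single-concentration screen at 100 μM in MDCK cells infected with A/WSN/33 at MOI 0.1. CPE protection was read by CellTiter-Glo after 40 h of incubation. The inhibition rate was expressed relative to 1% DMSO (final) negative control, with oseltamivir phosphate as the positive control. Experiments were run in triplicate.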

[4] = Cytotoxicity against dog MDCK cells assessed as cell viability at 100 uM measured after 40 hrs by Celltiter-Glo assay relative to control; format: cell-based, Canis lupus familiaris; settings: read-out: Activity; summary of the method: as §1
[5] = Selectivity index, ratio of CC50 for MDCK cells to IC50 for influenza A virus A/WSN/33; format: toxicity; settings: dog, read-out: Ratio CC50/IC50
Summary of the method: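 SI was calculated as CC50 (uninfected MDCK, 40 h CellTiter-Glo) divided by IC50 (50% inhibition of A/WSN/33 replication in MDCK, MOI 0.1, 40 h CellTiter-Glo).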

Influenza A virus [6] = experiment: Antiviral activity against Influenza A virus A/WSN/33 infected in MDCK cells assessed as reduction in virus-induced cytopathic effect at 100 uM after 40 hrs by Celltiter-Glo assay; format: functional, organism-based; summary of the method: as §3
Influenza B virus [7] = experiment: Antiviral activity against Influenza B virus B/Yamagata/16/88(BY) infected in MDCK cells assessed as inhibition of virus-induced cytopathic effect after 40 hrs by Celltiter-Glo assay; format: functional, organism-based; summary of the method: as §2
Influenza A virus [8] = experiment: Antiviral activity against Influenza A virus A/Victoria/361/2011(H3N2) infected in MDCK cells assessed as inhibition of virus-induced cytopathic effect after 40 hrs by Celltiter-Glo assay; format: functional, organism-based; summary of the method: as §2
Influenza B virus [9] = experiment: Antiviral activity against Influenza B virus B/Massachusetts/2/2012(BV) infected in MDCK cells assessed as inhibition of virus-induced cytopathic effect after 40 hrs by Celltiter-Glo assay; format: functional, organism-based; summary of the method: as §2
Influenza B virus [10] = experiment: Antiviral activity against Influenza B virus B/Sichuan/531/2018(BV) infected in MDCK cells assessed as inhibition of virus-induced cytopathic effect after 40 hrs by Celltiter-Glo assay; format: functional, organism-based; summary of the method: as §2

Q: With CC(=O)OC[C@H]1O[C@H](n2cc(CNC(=O)[C@]34CCC(C)(C)C[C@H]3C3=CC[C@@H]5[C@@]6(C)CC[C@H](O)C(C)(C)[C@@H]6CC[C@@]5(C)[C@]3(C)CC4)nn2)[C@@H](OC(C)=O)[C@@H](OC(C)=O)[C@@H]1OC(C)=O as the molecule, how does the Activity (MDCK) read?
A: Non-Toxic

Q: What about the CC50 at 40 h [1] of the same molecule?
A: > 100 µM

Q: What about the IC50 (Influenza A virus [2]) of the same molecule?
A: 7.22 µM

Q: And the inhibition at 100 µM (Influenza A virus [3])?
A: > 75%

Q: What about the viability at 40 h, 100 µM [4] of the same molecule?
A: > 75%

Q: And the selectivity ratio [5]?
A: > 13.8

Q: Which Activity (MDCK) does the source give for CC1(C)CC[C@]2(C(=O)NCc3cn([C@@H]4O[C@H](CO)[C@H](O)[C@H](O)[C@H]4O)nn3)CC[C@]3(C)C(=CC[C@@H]4[C@@]5(C)CC[C@H](O)C(C)(C)[C@@H]5CC[C@]43C)[C@@H]2C1 here?
A: Non-Toxic

Q: With CC(=O)O[C@@H]1[C@@H](OC(C)=O)[C@H](C)O[C@@H](n2cc(CNC(=O)[C@]34CCC(C)(C)C[C@H]3C3=CC[C@@H]5[C@@]6(C)CC[C@H](O)C(C)(C)[C@@H]6CC[C@@]5(C)[C@]3(C)CC4)nn2)[C@@H]1OC(C)=O as the molecule, how does the Activity (MDCK) read?
A: Non-Toxic

Q: Which Activity (MDCK) does the source give for CC1(C)CC[C@]2(C(=O)NCc3cn([C@@H]4O[C@H](CO)[C@@H](O[C@@H]5O[C@H](CO)[C@H](O)[C@H](O)[C@H]5O)[C@H](O)[C@H]4O)nn3)CC[C@]3(C)C(=CC[C@@H]4[C@@]5(C)CC[C@H](O)C(C)(C)[C@@H]5CC[C@]43C)[C@@H]2C1 here?
A: Non-Toxic

Q: With CC1(C)CC[C@]2(C(=O)O)CC[C@]3(C)C(=CC[C@@H]4[C@@]5(C)CC[C@H](O)C(C)(C)[C@@H]5CC[C@]43C)[C@@H]2C1 [OLEANOLIC_ACID] as the molecule, how does the CC50 at 40 h [1] read?
A: > 100 µM

Q: What about the IC50 (Influenza A virus [2]) of the same molecule?
A: 72.2 µM

Q: What about the selectivity ratio [5] of the same molecule?
A: > 1.38

Q: With CC1(C)CC[C@]2(C(=O)NCc3cn([C@@H]4O[C@H](CO)[C@@H](O[C@H]5O[C@H](CO)[C@@H](O)[C@H](O)[C@H]5O)[C@H](O)[C@H]4O)nn3)CC[C@]3(C)C(=CC[C@@H]4[C@@]5(C)CC[C@H](O)C(C)(C)[C@@H]5CC[C@]43C)[C@@H]2C1 as the molecule, how does the Activity (MDCK) read?
A: Non-Toxic

Q: With CC1(C)CC[C@]2(C(=O)NCc3cn([C@@H]4O[C@H](CO)[C@@H](O[C@H]5O[C@H](CO)[C@@H](O[C@H]6O[C@H](CO)[C@@H](O)[C@H](O)[C@H]6O)[C@H](O)[C@H]5O)[C@H](O)[C@H]4O)nn3)CC[C@]3(C)C(=CC[C@@H]4[C@@]5(C)CC[C@H](O)C(C)(C)[C@@H]5CC[C@]43C)[C@@H]2C1 as the molecule, how does the Activity (MDCK) read?
A: Non-Toxic

Q: And the Activity (Influenza A virus [6])?
A: inactive

Q: For CCOC(=O)C1=C[C@@H](OC(CC)CC)[C@H](NC(C)=O)[C@@H](N)C1 [OSELTAMIVIR PHOSPHATE], which IC50 (Influenza B virus [7]) is on record?
A: 23.4 µM

Q: What about the IC50 (Influenza A virus [8]) of the same molecule?
A: > 100 µM

Q: And the IC50 (Influenza B virus [9])?
A: > 100 µM

Q: And the IC50 (Influenza B virus [10])?
A: > 100 µM

Q: And the CC50 at 40 h [1]?
A: > 100 µM

Q: And the IC50 (Influenza A virus [2])?
A: 1.82 µM

Q: And the selectivity ratio [5]?
A: > 54.9

Q: Which Activity (MDCK) does the source give for CC(=O)O[C@@H]1[C@@H](OC(C)=O)[C@H](n2cc(CNC(=O)[C@]34CCC(C)(C)C[C@H]3C3=CC[C@@H]5[C@@]6(C)CC[C@H](O)C(C)(C)[C@@H]6CC[C@@]5(C)[C@]3(C)CC4)nn2)OC[C@@H]1OC(C)=O here?
A: Non-Toxic

Q: Which results are given for CC(=O)OC[C@H]1O[C@@H](n2cc(CNC(=O)[C@]34CCC(C)(C)C[C@H]3C3=CC[C@@H]5[C@@]6(C)CC[C@H](O)C(C)(C)[C@@H]6CC[C@@]5(C)[C@]3(C)CC4)nn2)[C@H](OC(C)=O)[C@@H](OC(C)=O)[C@H]1OC(C)=O?
A: Activity (MDCK): Toxic; inhibition at 100 µM (Influenza A virus [3]): 75%

Q: For CC(=O)OC[C@H]1O[C@@H](O[C@H]2[C@H](OC(C)=O)[C@@H](OC(C)=O)[C@H](n3cc(CNC(=O)[C@]45CCC(C)(C)C[C@H]4C4=CC[C@@H]6[C@@]7(C)CC[C@H](O)C(C)(C)[C@@H]7CC[C@@]6(C)[C@]4(C)CC5)nn3)O[C@@H]2COC(C)=O)[C@H](OC(C)=O)[C@@H](OC(C)=O)[C@H]1OC(C)=O, which Activity (MDCK) is on record?
A: Non-Toxic
